In brackets after ≈: the same amount, converted by molar mass. Activity calls are given as the source filed them. No cut-off for these calls is given here.
Experiments:
[1] = system: Staphylococcus aureus; experiment: Antibacterial activity against Staphylococcus aureus ATCC 6538 after 17 hrs by resazurin dye based fluorimetric assay; assay type: functional, organism-based; conditions: ATCC 6538, 17 h
Summary of the method: (§1)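 Bacteria grown in Mueller Hinton broth; 5 × 10³ CFU/mL inoculum with compound at 64, 16, 4, 1 and 0.25 µM (DMSO final <1%), 37 °C for 17 h. Resazurin added, fluorescence read after 0.5 h (ex 550/em 590 nm). Growth normalised to untreated (100%) and medium-only (0%) wells; IC50 calculated.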

[2] = system: Escherichia coli; experiment: Antibacterial activity against Escherichia coli ATCC 8739 after 17 hrs by resazurin dye based fluorimetric assay; assay type: functional, organism-based; conditions: ATCC 8739, ATCC 8739, 17 h; summary of the method: as §1
[3] = system: Candida albicans; experiment: Antifungal activity against azole-resistant Candida albicans after 24 hrs by resazurin dye based fluorimetric assay; assay type: functional, organism-based
Summary of the method: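 Inoculum 5 × 10³ CFU/mL in RPMI-1640 with Mops buffer and glucose. Tested at 64, 16, 4, 1 and 0.25 µM from DMSO stocks, final DMSO <1%. Incubated 24 h at 37 °C, then resazurin added and fluorescence read after 0.5 h (ex 550/em 590 nm). Growth normalized to untreated (100%) and medium-only (0%) wells; IC50 calculated. Flucytosine positive control.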

[4] = system: Trypanosoma cruzi; experiment: Antitrypanosomal activity against beta-galactosidase expressing nifurtimox-sensitive Trypanosoma cruzi Tulahuen CL2 infected in human MRC5 SV2 cells assessed as reduction in parasite burden after 168 hrs by CPRG and Nonidet based spectrophotometric analysis; assay type: functional, organism-based; conditions: Tulahuen CL2, MRC-5 SV2, 168 h
Summary of the method: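 MRC-5 cells (4·10³/well) plus 4·10⁴ parasites per well with compound at 64–0.25 µM, 37 °C, 5% CO2 for 7 days. CPRG/Nonidet in PBS added; absorbance at 540 nm after 4 h. Percent burden reduction versus untreated-infected and uninfected controls; IC50 calculated.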

[5] = system: Trypanosoma brucei; experiment: Antitrypanosomal activity against suramin-sensitive Trypanosoma brucei Squib 427 assessed as parasite growth inhibition after 72 hrs by resazurin assay; assay type: functional, organism-based; conditions: Squib 427, 72 h
Summary of the method: (§2)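 Bloodstream parasites in HMI-9 with 10% inactivated FCS; 1.5 × 10³ (T. brucei) or 4 × 10³ (T. rhodesiense) per well, compound 64–0.25 µM, 37 °C, 5% CO2, 3 days. Resazurin (50 µg/mL) added; fluorescence read after 24 h (T. brucei) or 6 h (T. rhodesiense), ex 550/em 590 nm. IC50 from % growth inhibition.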

[6] = system: Trypanosoma brucei rhodesiense; experiment: Antitrypanosomal activity against Trypanosoma brucei rhodesiense STIB 900 assessed as parasite growth inhibition after 72 hrs by resazurin assay; assay type: functional, organism-based; conditions: STIB 900, 72 h; summary of the method: as §2
[7] = system: Leishmania infantum; experiment: Antileishmanial activity against amastigote stage of Leishmania infantum MHOM/MA(BE)/67 infected in mouse primary peritoneal macrophages assessed as decrease in parasite burden after 5 days by Giemsa staining-based microscopic method; assay type: functional, organism-based; conditions: MHOM/MA(BE)/67, 120 h
Summary of the method: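 Amastigotes purified from infected hamster spleen; starch-stimulated mouse peritoneal macrophages (3·10⁴/well) infected with 4.5·10⁵ parasites in supplemented RPMI-1640. Compound (64–0.25 µM) added 2 h post-infection; 5 days, 37 °C, 5% CO2. Amastigotes per macrophage counted microscopically after 10% Giemsa staining; % burden reduction versus controls, IC50 calculated.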

[8] = system: Mycobacterium tuberculosis; experiment: Antitubercular activity against Mycobacterium tuberculosis H37Rv by MABA; assay type: functional
[9] = system: Mycobacterium tuberculosis; experiment: Antitubercular activity against Mycobacterium tuberculosis H37Rv by LORA; assay type: functional
[10] = Cytotoxicity against human MRC5 SV2 cells after 3 days by resazurin dye based fluorescence assay; assay type: cell-based; conditions: MRC-5 SV2, 72 h
Summary of the method: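 MRC-5SV2 fibroblasts in MEM with L-glutamine, NaHCO3, 5% inactivated FCS; 5 × 10³ inoculum with compound at 64–0.25 µM (4-fold steps, DMSO <1%), 37 °C, 5% CO2, 3 days. Resazurin added, fluorescence after 4 h (ex 550/em 590 nm). Viability relative to untreated and medium controls; IC50 calculated.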

[11] = system: Staphylococcus epidermidis; experiment: Antibiofilm activity against Staphylococcus epidermidis ATCC 35984 at 125 uM by safranin staining based assay relative to control; assay type: functional
[12] = system: Staphylococcus epidermidis; experiment: Growth inhibition of Staphylococcus epidermidis ATCC 35984; assay type: functional, organism-based
[13] = system: Pseudomonas aeruginosa; experiment: Antibiofilm activity against Pseudomonas aeruginosa CUCG 56489 at 250 uM by safranin staining based assay relative to control; assay type: functional
[14] = system: Escherichia coli; experiment: Antibiofilm activity against Escherichia coli clinical isolates at 500 uM by safranin staining based assay relative to control; assay type: functional
[15] = system: Escherichia coli; experiment: Growth inhibition of Escherichia coli clinical isolates at 500 uM; assay type: functional; conditions: read-out: GI
[16] = system: Staphylococcus epidermidis; experiment: Antibiofilm activity against Staphylococcus epidermidis ATCC 35984 up to 1000 uM by safranin staining based assay; assay type: functional, organism-based
[17] = system: Pseudomonas aeruginosa; experiment: Antibiofilm activity against Pseudomonas aeruginosa CUCG 56489 up to 1000 uM by safranin staining based assay; assay type: functional, organism-based
[18] = system: Escherichia coli; experiment: Antibiofilm activity against Escherichia coli clinical isolates at 1 mM by safranin staining based assay relative to control; assay type: functional

| SMILES | IC50 [1] | IC50 [2] | IC50 [3] | IC50 [4] | IC50 [5] | IC50 [6] | IC50 [7] | MIC [8] | MIC [9] | IC50 [10] | other results |
| --- | --- | --- | --- | --- | --- | --- | --- | --- | --- | --- | --- |
| CC(C)=CCC/C(C)=C/CC/C(C)=C/CC/C(C)=C/C[n+]1cn(C)c2nc[nH]/c(=N\O)c21.[Br-] | 1890 nM | > 64000 nM | 2000 nM | 540 nM | 2010 nM | 500 nM | 2160 nM | 11.3 µg/mL | 15.3 µg/mL | 1900 nM | Activity [11]: 90%; IC50 [12]: 125000 nM; Activity [13]: 40 - 50%; Activity [14]: 70%; inhibition of growth at 500 µM [15]: 20% |
| CC/C(=C(\c1ccccc1)c1ccc(OCCN(C)C)cc1)c1ccccc1 [TAMOXIFEN] |  |  |  |  |  |  |  |  |  | 11200 nM |  |
| O=C(Cn1ccnc1[N+](=O)[O-])NCc1ccccc1 [BENZNIDAZOLE] |  |  |  | 2690 nM |  |  |  |  |  |  |  |
| CCCCCCCCCCCCCCCCOP(=O)([O-])OCC[N+](C)(C)C [MILTEFOSINE] |  |  |  |  |  |  | 11800 nM |  |  |  |  |
| CC(C)=CCC/C(C)=C/C[n+]1cn(C)c2nc[nH]/c(=N\O)c21.[Br-] | > 64000 nM | > 64000 nM | > 64000 nM | 11500 nM | 28000 nM | 8060 nM | 20300 nM | > 50 µg/mL | > 50 µg/mL | > 64000 nM | Activity [16]: inactive; Activity [17]: inactive; Activity [18]: 50% |
| Cc1ccc(C(=O)Nc2ccc(S(=O)(=O)O)c3cc(S(=O)(=O)O)cc(S(=O)(=O)O)c23)cc1NC(=O)c1cccc(NC(=O)Nc2cccc(C(=O)Nc3cc(C(=O)Nc4ccc(S(=O)(=O)O)c5cc(S(=O)(=O)O)cc(S(=O)(=O)O)c45)ccc3C)c2)c1 [SURAMIN] |  |  |  |  | 20 nM | 30 nM |  |  |  |  |  |
| C[C@H]1c2cccc(O)c2C(=O)C2=C(O)[C@]3(O)C(=O)C(C(N)=O)=C(O)[C@@H](N(C)C)[C@@H]3[C@@H](O)[C@@H]21 [DOXYCYCLINE] | 30 nM | 580 nM |  |  |  |  |  |  |  |  |  |
| NNC(=O)c1ccncc1 [ISONIAZID] |  |  |  |  |  |  |  | 0.48 µg/mL (≈ 3.5 µM) | > 128 µg/mL |  |  |
| Nc1nc(=O)[nH]cc1F [FLUCYTOSINE] |  |  | 410 nM |  |  |  |  |  |  |  |  |
